The target of assay [1] is T1, Leucine aminopeptidase (Plasmodium falciparum 3D7) (UniProt Q8IL11).
T1 sequence (whole entry): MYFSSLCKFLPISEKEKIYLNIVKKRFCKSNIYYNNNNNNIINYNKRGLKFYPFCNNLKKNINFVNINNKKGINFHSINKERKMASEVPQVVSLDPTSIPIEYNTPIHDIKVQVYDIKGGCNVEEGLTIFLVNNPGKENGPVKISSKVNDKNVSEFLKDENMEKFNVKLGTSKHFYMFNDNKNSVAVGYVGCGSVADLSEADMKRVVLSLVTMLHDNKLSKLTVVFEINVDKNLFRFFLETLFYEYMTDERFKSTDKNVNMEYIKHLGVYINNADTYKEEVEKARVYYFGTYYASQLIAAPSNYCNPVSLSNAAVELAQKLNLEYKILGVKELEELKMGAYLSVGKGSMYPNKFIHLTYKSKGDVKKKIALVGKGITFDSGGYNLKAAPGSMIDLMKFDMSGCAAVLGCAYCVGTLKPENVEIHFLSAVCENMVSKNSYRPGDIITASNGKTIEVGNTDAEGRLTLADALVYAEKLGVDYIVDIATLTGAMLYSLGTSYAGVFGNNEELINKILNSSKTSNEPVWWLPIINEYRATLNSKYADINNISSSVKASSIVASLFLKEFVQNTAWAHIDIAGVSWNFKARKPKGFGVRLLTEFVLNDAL
Briefly: Inhibition of leucyl aminopeptidase activity in Plasmodium falciparum 3D7 at 0.1 uM using Leu-AMC as a substrate by spectrophotometer in presence of 1 mM CoCl2.

Assay [2] addresses T1, Leucine aminopeptidase (Plasmodium falciparum 3D7). Briefly: Inhibition of leucyl aminopeptidase activity in Plasmodium falciparum 3D7 at 10 uM using Leu-AMC as a substrate by spectrophotometer. In short, it runs like this: (§1)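 Cytosolic extract came from free parasites released from infected erythrocytes, then three freeze-thaw cycles and centrifugation at 12,000 x g, 4°C, 20 min. Extract (25 µg/ml final) was preincubated with 0.1 or 10 µM inhibitor in 50 mM Tris-Cl pH 8.0, with or without 1 mM CoCl2, for 15 min at 37°C. Leu-AMC or Ala-AMC (10 µM final) was added. AMC release was read over 30 min (ex 370/em 440 nm).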

The next assay has as its target T2, Aminopeptidase N (Sus scrofa, UniProt P15145).
T2 sequence (P15145 whole entry): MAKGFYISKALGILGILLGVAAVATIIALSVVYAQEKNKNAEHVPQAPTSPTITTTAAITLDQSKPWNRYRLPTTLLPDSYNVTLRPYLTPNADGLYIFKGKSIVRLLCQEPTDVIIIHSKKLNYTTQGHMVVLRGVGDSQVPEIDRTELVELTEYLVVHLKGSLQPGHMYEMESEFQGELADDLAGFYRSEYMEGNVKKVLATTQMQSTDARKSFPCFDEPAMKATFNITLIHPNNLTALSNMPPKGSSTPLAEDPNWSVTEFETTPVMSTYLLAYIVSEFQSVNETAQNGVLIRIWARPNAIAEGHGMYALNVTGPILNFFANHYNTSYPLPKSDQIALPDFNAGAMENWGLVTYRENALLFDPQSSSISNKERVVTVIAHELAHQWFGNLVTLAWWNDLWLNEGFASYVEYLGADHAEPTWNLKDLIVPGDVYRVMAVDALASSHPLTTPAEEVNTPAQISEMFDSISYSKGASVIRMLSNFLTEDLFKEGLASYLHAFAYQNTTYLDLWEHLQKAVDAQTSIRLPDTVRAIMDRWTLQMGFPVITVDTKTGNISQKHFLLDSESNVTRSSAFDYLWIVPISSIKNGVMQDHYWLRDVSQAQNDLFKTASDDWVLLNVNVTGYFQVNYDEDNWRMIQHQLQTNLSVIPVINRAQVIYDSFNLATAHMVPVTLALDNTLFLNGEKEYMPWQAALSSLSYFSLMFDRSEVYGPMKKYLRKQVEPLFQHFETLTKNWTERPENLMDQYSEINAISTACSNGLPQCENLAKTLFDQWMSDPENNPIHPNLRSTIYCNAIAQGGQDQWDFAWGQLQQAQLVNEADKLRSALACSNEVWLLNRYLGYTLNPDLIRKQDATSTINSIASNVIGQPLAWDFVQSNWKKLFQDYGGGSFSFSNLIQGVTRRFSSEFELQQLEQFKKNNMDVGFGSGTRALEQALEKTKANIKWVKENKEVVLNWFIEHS
Put plainly: Inhibition of pig kidney microsomal aminopeptidase N.

For assay [3], the system named is Plasmodium falciparum. Put plainly: Inhibition of alanyl aminopeptidase activity in Plasmodium falciparum 3D7 at 10 uM using Ala-AMC as a substrate by spectrophotometer. In short, it runs like this: as §1
The test system of assay [4] is Plasmodium falciparum. Briefly: Inhibition of alanyl aminopeptidase activity in Plasmodium falciparum 3D7 at 0.1 uM using Ala-AMC as a substrate by spectrophotometer. In short, it runs like this:
as §1

Assay [5] has as its target T1, Leucine aminopeptidase (Plasmodium falciparum 3D7). Briefly: Inhibition of leucyl aminopeptidase activity in Plasmodium falciparum 3D7 at 0.1 uM using Leu-AMC as a substrate by spectrophotometer. In short, it runs like this:
as §1

Assay [6] has as its system Plasmodium falciparum. Put plainly: Antimalarial activity against Plasmodium falciparum 3D7 infected in O-positive human erythrocytes after 72 hrs. In kind it is functional, organism-based. The note with it: 3D7, 72 h. Summed up: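 Asynchronous asexual blood-stage P. falciparum 3D7 were cultured in O+ erythrocytes and exposed to compounds for 72 h. Growth was read by the spectrophotometric parasite lactate dehydrogenase absorbance assay. IC50 values were determined graphically from dose-response curves.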

In assay [7] the target is T1, Leucine aminopeptidase (Plasmodium falciparum 3D7). Put plainly: Inhibition of leucyl aminopeptidase activity in Plasmodium falciparum 3D7 at 10 uM using Leu-AMC as a substrate by spectrophotometer in presence of 1 mM CoCl2.
Assay [8] in a line: Inhibition of porcine kidney leucyl aminopeptidase. Also noted: species or system Sus scrofa.
Assay [9] addresses T1, Leucine aminopeptidase (Plasmodium falciparum 3D7). Briefly: Inhibition of leucyl aminopeptidase activity in Plasmodium falciparum 3D7 harboring tPfAP-M17 gene at 0.1 uM using Leu-AMC as a substrate by spectrophotometer in presence of 1 mM CoCl2.

As for `N[C@@H](C1CCCCC1)P(=O)(O)O`, the inhibition in assay [1] is 50%; in assay [2], 12%; in [5], 0%; in assay [7] it was 67%. In addition, the Ki on Aminopeptidase N turned out to be 161 µM; in [8] it was 7.89 µM. In the assay with Plasmodium falciparum [3], this compound displayed an inhibition at 10 µM of 8%. Further, at 0.1 µM the inhibition in the assay on Plasmodium falciparum [4] was 2%. This compound also came in with an IC50 with Plasmodium falciparum [6] of 54 µM.
In the case of `NC(CCc1ccccc1)P(=O)(O)O` (racemic), the inhibition in assay [1] was found to be 41%; in assay [2], 93%; in assay [5], 15%; in assay [7] it was 92%; in assay [9], 27%. For the same compound, at 10 µM the inhibition in the assay with Plasmodium falciparum [3] was 95%. Also, 0.1 µM produced 15% inhibition with Plasmodium falciparum [4]. In the assay with Plasmodium falciparum [6], this compound registered an IC50 of 22 µM. The Ki in [8] worked out at 0.14 µM.
Consider `NC(CCCC1CCCCC1)P(=O)(O)O` (racemic), for which the inhibition came out at 51% in [1]; 95% in assay [2]; 17% in assay [5]; 91% in assay [7]; 34% in assay [9]. Moreover, the values for the inhibition constant (Ki) (at Aminopeptidase N; in assay [8]) were 41.6 µM and 9.57 µM, respectively. In the assay on Plasmodium falciparum [3], this compound had an inhibition at 10 µM of 95%. Also, the inhibition at 0.1 µM with Plasmodium falciparum [4] is 15%. In addition, the half-maximal inhibitory concentration (IC50) in the assay on Plasmodium falciparum [6] was 14 µM.
Consider `NC(CC1CCCCC1)P(=O)(O)O` (racemic), for which the inhibition came to 21% in assay [1], 27% in assay [2], 3% in [5] and 69% in [7]. Besides, the inhibition constant Ki at Aminopeptidase N came to 54.7 µM; in [8], 0.75 µM. In the assay with Plasmodium falciparum [3], this compound returned an inhibition at 10 µM of 20%. In the assay with Plasmodium falciparum [4], this compound registered an inhibition at 0.1 µM of 0%. This compound showed a concentration for half-maximal inhibition (IC50) with Plasmodium falciparum [6] of 119 µM.
Take `NC(CCC1CCCCC1)P(=O)(O)O` (racemic): the inhibition in assay [1] amounted to 43%; in [2], 94%; in assay [5] it was 17%; in [7] it was 91%; in assay [9], 67%. Besides, the inhibitory constant (Ki) on Aminopeptidase N was 37.1 µM; in [8], 0.21 µM. The compound further registered an inhibition at 10 µM in the assay with Plasmodium falciparum [3] of 94%. The inhibition at 0.1 µM in the assay with Plasmodium falciparum [4] was found to be 13%. In addition, in the assay with Plasmodium falciparum [6], it took 15 µM to reach half-maximal inhibition (IC50).
`NC(CCCCc1ccccc1)P(=O)(O)O` (racemic): the inhibition amounted to 25% in assay [1]; 97% in [2]; 28% in assay [5]; 92% in assay [7]; 61% in assay [9]. Moreover, the Ki turned out to be 3.69 µM on Aminopeptidase N and 0.33 µM in [8]. Moreover, at 10 µM the inhibition in the assay on Plasmodium falciparum [3] was 97%. The same compound gave an inhibition at 0.1 µM in the assay with Plasmodium falciparum [4] of 28%. In the assay on Plasmodium falciparum [6], this compound had an IC50 of 22 µM.
Consider `CC(C)C[C@H](NC(=O)[C@@H](O)[C@H](N)Cc1ccccc1)C(=O)O` [UBENIMEX], for which the inhibition in [1] was found to be 6%; in assay [2] it was 98%; in [5], 33%; in [7], 93%; in assay [9], 47%. The same compound came in with an inhibition at 10 µM in the assay on Plasmodium falciparum [3] of 97%. The compound also yielded an inhibition at 0.1 µM in the assay on Plasmodium falciparum [4] of 29%.
